Measurements reported in ChEMBL document CHEMBL2069288, “Virtual screening leads to the discovery of novel non-nucleotide P2Y₁ receptor antagonists” (Bioorg Med Chem, 2012).

Tests used:
P2Y purinoceptor 1 [1] = biological target: T1, P2Y purinoceptor 1 (Homo sapiens, UniProt P47900); experiment: Displacement of [125I]MRS2500 from human P2Y1R expressed in Sf9 cell membrane at 20 uM
How it was run: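 Binding screen used hP2Y1R-expressing Sf9 cell membranes and about 0.2 nM [125I]MRS2500. Each test compound was applied at 20 µM, and the value is percent inhibition of specific radioligand binding.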

P2Y purinoceptor 1 [2] = biological target: T1, P2Y purinoceptor 1; experiment: Antagonist activity at human P2Y1R expressed in human 1321N1 cells assessed as inhibition of 2-MeSADP-induced increase in intracellular calcium mobilization at 10 uM; assay type: functional, cell-based
How it was run: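 hP2Y1R-expressing 1321N1 cells were kept in DMEM with 5% FBS and geneticin, grown overnight to about 60–80% confluency, and loaded with Calcium 4 dye for 1 h at room temperature without washing. Test compound at 10 µM was added 20 min before 2-MeSADP (30 nM; curves 10−9–10−5 M). Read-out was fluorescence (ex 485/em 525 nm), peak minus basal, in triplicate.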

P2Y purinoceptor 1 [3] = biological target: T1, P2Y purinoceptor 1; experiment: Displacement of [125I]MRS2500 from human P2Y1R expressed in Sf9 cell membrane
How it was run: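 Competition binding used membranes of Sf9 insect cells expressing hP2Y1R, with [125I]MRS2500 at approximately 0.2 nM.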

P2Y purinoceptor 1 [4] = biological target: T1, P2Y purinoceptor 1; experiment: Antagonist activity at human P2Y1R expressed in human 1321N1 cells assessed as inhibition of 2-MeSADP-induced increase in intracellular inositol phosphate generation; assay type: functional, cell-based
How it was run: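 In 1321N1 cells stably expressing hP2Y1R, cells were labeled 18–24 h at 37°C with 2-[3H]myo-inositol in inositol-free DMEM. Agonist-stimulated [3H]inositol phosphate accumulation was measured over 10 min at 37°C with 10 mM LiCl. Total inositol phosphates were separated by anion-exchange chromatography. IC50 is the mean of 3 independent concentration-effect curves.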

T1 sequence (P47900 whole entry): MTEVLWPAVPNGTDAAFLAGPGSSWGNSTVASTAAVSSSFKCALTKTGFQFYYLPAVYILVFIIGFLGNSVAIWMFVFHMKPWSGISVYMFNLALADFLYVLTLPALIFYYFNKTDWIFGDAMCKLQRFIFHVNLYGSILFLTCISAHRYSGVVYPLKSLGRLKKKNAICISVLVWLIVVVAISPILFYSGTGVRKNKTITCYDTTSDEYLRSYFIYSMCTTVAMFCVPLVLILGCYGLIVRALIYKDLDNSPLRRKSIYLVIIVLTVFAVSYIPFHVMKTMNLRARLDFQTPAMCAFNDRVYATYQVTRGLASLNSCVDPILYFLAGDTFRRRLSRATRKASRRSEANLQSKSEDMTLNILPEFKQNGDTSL

Row | Structure (SMILES) | inhibition (P2Y purinoceptor 1 [1]) | inhibition (P2Y purinoceptor 1 [2]) | Ki (P2Y purinoceptor 1 [3]) | IC50 (P2Y purinoceptor 1 [4])
1 | COc1ccc(NC(=O)Nc2ccc(S(=O)(=O)Nc3onc(C)c3C)cc2)cc1OC | < 10% | 9.1% |  | 
2 | Cc1noc(NS(=O)(=O)c2ccc(NC(=O)Nc3cc(F)cc(F)c3)cc2)c1C |  | 10.2% | ≥ 100 µM | 
3 | Cc1ccc(NC(=O)Nc2ccc(S(=O)(=O)Nc3onc(C)c3C)cc2)cc1C | < 10% | 9.4% |  | 0.13 µM
4 | CN(C)CCCN(C(=O)c1ccco1)c1nc2cc3c(cc2s1)OCO3 | 40% |  |  | 
5 | COc1cc(NS(=O)(=O)c2ccc(NC(=O)Nc3cccc(Cl)c3)cc2)nc(OC)n1 |  |  | 6 µM | 
6 | Cc1noc(NS(=O)(=O)c2ccc(NC(=O)Nc3cc(Cl)cc(Cl)c3)cc2)c1C |  | 17.6% | 27 µM | 
7 | Cc1noc(NS(=O)(=O)c2ccc(NC(=O)Nc3ccc(F)c(F)c3)cc2)c1C | < 10% | 11.3% |  | 
8 | Cn1c(=O)[nH]c(=O)c2nc(NCCCO)n(CC(O)COc3ccccc3)c21 (configuration not stated) | 20% |  |  | 
9 | Cc1noc(NS(=O)(=O)c2ccc(NC(=O)Nc3cccc(Cl)c3)cc2)c1C |  | 21.7% | ≥ 100 µM | 
10 | Cc1noc(NS(=O)(=O)c2ccc(NC(=O)Nc3ccccc3)cc2)c1C | < 10% | < 5% |  | 
11 | COc1ccc(S(=O)(=O)Nc2ccc3c(c2)C(=O)Nc2ccccc2O3)cc1OC | 20% |  |  | 
12 | Cc1noc(NS(=O)(=O)c2ccc(NC(=O)Nc3ccc(C(F)(F)F)cc3)cc2)c1C |  | 32.7% | 45 µM | 
13 | O=C(CSC1=NC(=O)N(CCCN2CCOCC2)C2CCCC12)Nc1ccc2c(c1)OCO2 (configuration not stated) | 20% |  |  | 

Other lines, results leading:

Row | inhibition (P2Y purinoceptor 1 [1]) | inhibition (P2Y purinoceptor 1 [2]) | Ki (P2Y purinoceptor 1 [3]) | IC50 (P2Y purinoceptor 1 [4]) | Structure (SMILES)
14 | 20% |  |  |  | COc1ccc(S(=O)(=O)NCC(c2ccc3c(c2)OCO3)N2CCN(C)CC2)cc1OC (configuration not stated)
15 |  |  | 10 µM |  | CCc1nnc(NS(=O)(=O)c2ccc(NC(=O)Nc3ccc(C(F)(F)F)cc3)cc2)s1
16 | 20% |  |  |  | Cc1cc(NC(=O)CSc2ccc3nnc(CCNS(=O)(=O)c4ccccc4)n3n2)no1
17 |  | 31.3% | 42 µM |  | Cc1noc(NS(=O)(=O)c2ccc(NC(=O)Nc3ccc(F)c(Cl)c3)cc2)c1C
18 | 20% |  |  |  | Cn1nnc2c(Cc3ccc(S(N)(=O)=O)cc3)ncnc21
19 | 30% |  |  |  | CC1=C2C(=O)NC(SCC(=O)Nc3ccc(S(=O)(=O)NCCCC(=O)O)cc3)=NC2SC1C(=O)O (configuration not stated)
20 |  | 36.8% | 13 µM | 0.14 µM | Cc1noc(NS(=O)(=O)c2ccc(NC(=O)Nc3ccc(Cl)c(Cl)c3)cc2)c1C
